Laboratory results taken from ChEMBL document CHEMBL1121831 (1981).

How the values were obtained:
CCRF-CEM [1] = experiment: Compound was tested for the inhibition of growth of human lymphoblastic leukemia cells (CEM); assay type: functional; details: read-out: ID50 (the source's name)
Outline: (§1)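 CEM human lymphoblastic and L1210 murine leukemia cells were grown in culture with drug for 48 h, at concentrations up to 10 μM. The read-out was growth inhibition, given as ID50 or, where ID50 was not reached, as percent inhibition at 10 μM. Values are averages of triplicate experiments.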

[2] = molecular target: T1, Dihydrofolate reductase (Mus musculus) (UniProt P00375); experiment: Affinity for mammalian (L1210 mouse leukemia) dihydrofolate reductase
T1 sequence (whole entry): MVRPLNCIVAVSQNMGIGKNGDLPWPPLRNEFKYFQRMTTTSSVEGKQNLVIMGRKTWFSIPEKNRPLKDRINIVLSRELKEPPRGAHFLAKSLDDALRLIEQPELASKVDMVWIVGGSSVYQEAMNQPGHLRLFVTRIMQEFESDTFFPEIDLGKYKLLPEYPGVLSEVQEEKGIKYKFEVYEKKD
Outline: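 Partially purified DHFR from L1210 cells, diluted 8-fold in 0.1 M KH2PO4 (pH 6.2) with 0.1% BSA and 1 mM NADPH, then held on ice 5 min. Competition with [3H]MTX over serial 5-fold dilutions starting from a 6 μM solution, 5 min at 0 °C. Unbound ligand removed with Norite charcoal and the supernatant counted; ID50 (50% drop in bound label) read from a logit-log plot.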

L1210 [3] = experiment: Compound was tested for the inhibition of growth of murine leukemia cells (L1210); assay type: functional; details: Mus musculus, read-out: ID50 (the source's name); outline: as §1
[4] = molecular target: Dihydrofolate reductase (Lactobacillus casei) (UniProt P00381); experiment: Affinity for partially purified bacterial (Lactobacillus casei) dihydrofolate reductase; details: Lacticaseibacillus casei
Sequence of Dihydrofolate reductase (Lactobacillus casei) (P00381 whole entry): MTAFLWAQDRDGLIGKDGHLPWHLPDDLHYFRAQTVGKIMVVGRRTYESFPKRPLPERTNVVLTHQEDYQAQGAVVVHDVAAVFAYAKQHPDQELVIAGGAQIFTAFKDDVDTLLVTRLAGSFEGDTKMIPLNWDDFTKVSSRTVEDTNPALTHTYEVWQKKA

L1210 [5] = experiment: Compound is tested for the inhibition of growth of murine leukemia cells (L1210); assay type: functional; details: Mus musculus, read-out: ID50 (the source's name); outline: as §1
[6] = molecular target: Dihydrofolate reductase (Lactobacillus casei) (UniProt P00381); experiment: Compound is evaluated for binding to Lactobacillus casei dihydrofolate reductase using kinetic assay; details: Lacticaseibacillus casei
[7] = molecular target: T1, Dihydrofolate reductase (Mus musculus); experiment: Compound is evaluated for binding to L1210 mouse leukemia cells dihydrofolate reductase using ligand-binding assay
L1210 [8] = experiment: Compound is evaluated for activity against L1210 leukemia in mice, at dose 120 mg/kg; assay type: functional, Mus musculus
Outline: (§2)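 B6D2F1 mice were inoculated ip with 10^5 L1210 cells on day 0. Test agents were given ip on days 1, 4 and 7 in 10% Tween 80 or a 1:1:8 emulphor-ethanol-water suspension; MTX was given ip as the disodium salt in water. Groups were mostly five mice. Read-out was median survival of treated vs control mice (days) and % increase in life span.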

L1210 [9] = experiment: Compound is evaluated for percent increase in life span against L1210 leukemia in mice, at dose 40 mg/kg; assay type: functional; details: Mus musculus
Outline: (§3)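 B6D2F1 mice were inoculated ip with 10⁵ L1210 cells on day 0. Drug was given ip on days 1, 4 and 7 (q3d) as a suspension in 10% Tween 80 or 1:1:8 emulphor–ethanol–water, or as the disodium salt in water. The read-out was median survival of treated versus control mice (T/C, days), expressed as % increase in life span.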

L1210 [10] = experiment: Compound is evaluated for activity against L1210 leukemia in mice, at dose 40 mg/kg; assay type: functional, Mus musculus; outline: as §2
CCRF-CEM [11] = experiment: Compound is tested for the inhibition of growth of human lymphoblastic leukemia cells (CEM); assay type: functional; details: read-out: ID50 (the source's name); outline: as §1
L1210 [12] = experiment: Compound is evaluated for percent increase in life span against L1210 leukemia in mice, at dose 120 mg/kg; assay type: functional; details: Mus musculus; outline: as §3
L1210 [13] = experiment: Compound is evaluated for activity against L1210 leukemia in mice, at dose 80 mg/kg; assay type: functional, Mus musculus; outline: as §2
L1210 [14] = experiment: Compound is evaluated for percent increase in life span against L1210 leukemia in mice, at dose 80 mg/kg; assay type: functional; details: Mus musculus; outline: as §3
Mus musculus [15] = experiment: Compound is evaluated for activity against L1210 leukemia in mice, at dose 80 mg/kg expressed as T/C=19/9; assay type: functional; outline: as §2
Mus musculus [16] = experiment: Compound is evaluated for activity against L1210 leukemia in mice, at dose 40 mg/kg expressed as T/C= 13/9; assay type: functional; outline: as §2
[17] = molecular target: Dihydrofolate reductase (Lactobacillus casei) (UniProt P00381); experiment: Compound is evaluated for binding to dihydrofolate reductase of Lactobacillus casei using kinetic assay; details: Lacticaseibacillus casei
Mus musculus [18] = experiment: Compound is evaluated for activity against L1210 leukemia in mice, at dose 120 mg/kg expressed as T/C=23/9; assay type: functional; outline: as §2
Mus musculus [19] = experiment: Compound is evaluated for activity against L1210 leukemia in mice, at dose 30 mg/kg expressed as T/C=16.5/9; assay type: functional; outline: as §2
Mus musculus [20] = experiment: Compound is evaluated for activity against L1210 leukemia in mice, at dose 15 mg/kg expressed as T/C=15.5/9; assay type: functional; outline: as §2
L1210 [21] = experiment: Compound is evaluated for percent increase in against L1210 leukemia in mice, at dose 30 mg/kg; assay type: functional; details: Mus musculus, L1210, dose 30 mg/kg; outline: as §3
L1210 [22] = experiment: Compound is evaluated for percent increase in against L1210 leukemia in mice, at dose 15 mg/kg; assay type: functional; details: Mus musculus; outline: as §3
RBL-1 = experiment: Compound is tested for the inhibition of growth of rat basophilic leukemia (RBL)cells; assay type: functional; details: read-out: ID50 (the source's name)
Mus musculus [23] = experiment: Compound is evaluated for activity against L1210 leukemia in mice, at dose 60 mg/kg expressed as T/C=18/9; assay type: functional; outline: as §2
L1210 [24] = experiment: Compound is evaluated for increase in life span against L1210 leukemia in mice, at dose 80 mg/kg; assay type: functional; details: Mus musculus; outline: as §3
Mus musculus [25] = experiment: Compound is evaluated for activity against L1210 leukemia in mice, at dose 160 mg/kg expressed as T/C=13/9; assay type: functional; outline: as §2
Mus musculus [26] = experiment: Compound is evaluated for activity against L1210 leukemia in mice, at dose 80 mg/kg expressed as T/C=11/9; assay type: functional; outline: as §2
L1210 [27] = experiment: Compound is evaluated for activity against L1210 leukemia in mice, at dose 160 mg/kg; assay type: functional, Mus musculus; outline: as §2
L1210 [28] = experiment: Compound is evaluated for increase in life span against L1210 leukemia in mice, at dose 160 mg/kg; assay type: functional; details: Mus musculus; outline: as §3

CN(Cc1ccccc1)C(=O)CCC(NC(=O)c1ccc(N(C)Cc2cnc3nc(N)nc(N)c3n2)cc1)C(=O)N(C)Cc1ccccc1 (stereo not drawn) showed an IC50 (CCRF-CEM [1]) of 6400 nM, an ID50 [2] of 26 nM and an IC50 (L1210 [3]) of 9400 nM. It also gave an ID50 [4] of 440 nM.
CN(Cc1cnc2nc(N)nc(N)c2n1)c1ccc(C(=O)NC(CCC(=O)N2CCCCC2)C(=O)N2CCCCC2)cc1 (stereo not drawn) was tested, and the IC50 (L1210 [5]) was over 10000 nM, the ID50 [6] was 250 nM and the ID50 [7] was 12 nM.
Molecule CN(Cc1cnc2nc(N)nc(N)c2n1)c1ccc(C(=O)NC(CCC(=O)Nc2ccccc2)C(=O)Nc2ccccc2)cc1 (stereo not drawn) has an IC50 (L1210 [5]) of 410 nM, an MTX equivalent (L1210 [8]) of 90 mg/kg and an ILS at 40 mg/kg (L1210 [9]) of 44%. It also gave an MTX equivalent (L1210 [10]) of 30 mg/kg, an IC50 (CCRF-CEM [11]) of 3300 nM and an ILS at 120 mg/kg (L1210 [12]) of 155%. The MTX equivalent (L1210 [13]) was 60 mg/kg, the ILS at 80 mg/kg (L1210 [14]) was 111% and the “Median T/C” value (Mus musculus [15]) was 19 days. For the same molecule, the “Median T/C” value (Mus musculus [16]) was 13 days, the ID50 [17] was 1100 nM and the ID50 [7] was 74 nM. The “Median T/C” value (Mus musculus [18]) was 23 days.
CN(Cc1cnc2nc(N)nc(N)c2n1)c1ccc(C(=O)N[C@@H](CCC(=O)O)C(=O)O)cc1 [METHOTREXATE] was tested, and the IC50 (L1210 [5]) was 10 nM, the “Median T/C” value (Mus musculus [19]) was 16.5 days and the IC50 (CCRF-CEM [11]) was 3 nM. The “Median T/C” value (Mus musculus [20]) was 15.5 days, the ILS at 30 mg/kg (L1210 [21]) was 83% and the ILS at 15 mg/kg (L1210 [22]) was 72%. The IC50 (RBL-1) was 3 nM and the “Median T/C” value (Mus musculus [23]) was 18 days.
For CN(Cc1cnc2nc(N)nc(N)c2n1)c1ccc(C(=O)NC(CCC(=O)NCc2ccc(Cl)cc2)C(=O)NCc2ccc(Cl)cc2)cc1 (stereo not drawn), the IC50 (L1210 [5]) was 6600 nM, the ILS at 80 mg/kg (L1210 [24]) was 22% and the IC50 (CCRF-CEM [11]) was over 10000 nM. For the same molecule, the ID50 [6] was 2300 nM, the “Median T/C” value (Mus musculus [25]) was 13 days and the MTX equivalent (L1210 [13]) was 65 mg/kg. The “Median T/C” value (Mus musculus [26]) was 11 days, the MTX equivalent (L1210 [27]) was 130 mg/kg and the ID50 [7] was 180 nM. For the same molecule, the ILS at 160 mg/kg (L1210 [28]) was 44%.
